Key:
[1] = Cytotoxicity against human HepG2 cells assessed as cell growth inhibition at 30 uM after 48 hrs by MTT assay; type: functional; details: HepG2, 48 h, read-out: GI
How it was run: (§1)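 Adherent lines at 70–75% confluence, grown at 37 °C in 5% CO2 with 10% FCS. Exposed 48 h to compound in DMSO (vehicle <0.2% v/v). MTT dye added 3 h before termination; formazan dissolved in DMSO, OD 570 nm with 620 nm reference. Growth inhibition expressed as % of untreated; IC50 taken from the dose series.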

[2] = Lipophilicity, log P of the compound; type: physicochemical; details: octanol/water
[3] = Aqueous solubility of the compound at pH 7; type: physicochemical
[4] = Cytotoxicity against human HL60 cells assessed as cell growth inhibition at 50 uM after 48 hrs by MTT assay; type: functional; details: HL-60, 48 h, read-out: GI
How it was run: (§2)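 HL-60 suspension cells, 1.5 × 10^4 per well, grown at 37 °C in 5% CO2 with 10% FCS. Treated 48 h with compound in DMSO (vehicle <0.2% v/v). MTT added 3 h before the end. Formazan dissolved in DMSO and read at 570 nm (reference 620 nm). % growth inhibition computed against untreated cells; IC50 taken from the concentration series.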

[5] = Cytotoxicity against human LS180 cells assessed as cell growth inhibition at 30 uM after 48 hrs by MTT assay; type: functional; details: LS180, 48 h, read-out: GI; how it was run: as §1
[6] = Cytotoxicity against human MIAPaCa2 cells assessed as cell growth inhibition at 50 uM after 48 hrs by MTT assay; type: functional; details: MIA PaCa-2, 48 h, read-out: GI; how it was run: as §1
[7] = Cytotoxicity against human HL60 cells assessed as cell growth inhibition at 30 uM after 48 hrs by MTT assay; type: functional; details: HL-60, 48 h, read-out: GI; how it was run: as §2
[8] = Cytotoxicity against human LS180 cells assessed as cell growth inhibition at 50 uM after 48 hrs by MTT assay; type: functional; details: LS180, 48 h, read-out: GI; how it was run: as §1
[9] = Cytotoxicity against human PC3 cells assessed as cell growth inhibition at 30 uM after 48 hrs by MTT assay; type: functional; details: PC-3, 48 h, read-out: GI; how it was run: as §1
[10] = Cytotoxicity against human PC3 cells assessed as cell growth inhibition at 50 uM after 48 hrs by MTT assay; type: functional; details: PC-3, 48 h, read-out: GI; how it was run: as §1
[11] = Cytotoxicity against human HepG2 cells assessed as cell growth inhibition at 50 uM after 48 hrs by MTT assay; type: functional; details: HepG2, 48 h, read-out: GI; how it was run: as §1
[12] = Cytotoxicity against human MIAPaCa2 cells assessed as cell growth inhibition at 30 uM after 48 hrs by MTT assay; type: functional; details: MIA PaCa-2, 48 h, read-out: GI; how it was run: as §1

SMILES | inhibition of growth at 30 µM [1] [%] | logP [2] | solubility [3] [µg/mL] | inhibition of growth at 50 µM [4] [%] | inhibition of growth at 30 µM [5] [%] | inhibition of growth at 50 µM [6] [%] | inhibition of growth at 30 µM [7] [%] | inhibition of growth at 50 µM [8] [%] | inhibition of growth at 30 µM [9] [%] | inhibition of growth at 50 µM [10] [%] | inhibition of growth at 50 µM [11] [%] | inhibition of growth at 30 µM [12] [%]
Cc1cc(C(=O)/C=C/c2ccc(OCCO[C@H]3O[C@@H]4O[C@@]5(C)CC[C@H]6[C@H](C)CC[C@@H]([C@H]3C)[C@@]46OO5)cc2)ccc1OCCO[C@H]1O[C@@H]2O[C@@]3(C)CC[C@H]4[C@H](C)CC[C@@H]([C@H]1C)[C@@]24OO3 | 13.6 | 5.34 to 7.45 | < 10 | 70.4 | 7.1 | 49.2 | 68.9 | 23.5 | 6.4 | 23.5 | 20.7 | 44.3
C[C@H]1[C@@H](OCCOc2ccc(C(=O)/C=C/c3c[nH]c4ccccc34)cc2)O[C@@H]2O[C@@]3(C)CC[C@H]4[C@H](C)CC[C@@H]1[C@@]24OO3 | 21.2 | 5.34 to 7.45 | < 10 | 91.8 | 41.9 | 49.4 | 89.1 | 44.1 | 38.6 | 39.6 | 25.9 | 49.1
C[C@H]1[C@@H](OCCOc2ccc(/C=C/C(=O)c3ccc(Cl)cc3)cc2)O[C@@H]2O[C@@]3(C)CC[C@H]4[C@H](C)CC[C@@H]1[C@@]24OO3 | 19.7 | 5.34 to 7.45 | < 10 | 93.2 | 42.1 | 62.8 | 89.4 | 45.6 | 38.7 | 41.8 | 25.1 | 54.4
C[C@H]1[C@@H](OCCOc2cccc(C(=O)/C=C/c3cn(CCO[C@H]4O[C@@H]5O[C@@]6(C)CC[C@H]7[C@H](C)CC[C@@H]([C@H]4C)[C@@]57OO6)c4ccccc34)c2)O[C@@H]2O[C@@]3(C)CC[C@H]4[C@H](C)CC[C@@H]1[C@@]24OO3 | 25.4 | 5.34 to 7.45 | < 10 | 83.2 | 36.2 | 49.4 | 81.5 | 37.8 | 46.3 | 48.7 | 28.7 | 47.1
C[C@H]1[C@@H](OCCOc2ccc(/C=C/C(=O)c3ccc(OCCO[C@H]4O[C@@H]5O[C@@]6(C)CC[C@H]7[C@H](C)CC[C@@H]([C@H]4C)[C@@]57OO6)cc3)cc2)O[C@@H]2O[C@@]3(C)CC[C@H]4[C@H](C)CC[C@@H]1[C@@]24OO3 | 40.9 | 5.34 to 7.45 | < 10 | 87.9 | 45.8 | 49.1 | 85.6 | 49.5 | 44.2 | 47.6 | 47.8 | 45.1
COc1ccc(C(=O)/C=C/c2ccc(OCCO[C@H]3O[C@@H]4O[C@@]5(C)CC[C@H]6[C@H](C)CC[C@@H]([C@H]3C)[C@@]46OO5)cc2)c(OC)c1 | 27.3 | 5.34 to 7.45 | < 10 | 89.5 | 63.3 | 46.8 | 89.3 | 74.1 | 47.4 | 49.8 | 28.9 | 44.1
COc1ccc(/C=C/C(=O)c2ccc(OCCO[C@H]3O[C@@H]4O[C@@]5(C)CC[C@H]6[C@H](C)CC[C@@H]([C@H]3C)[C@@]46OO5)cc2)c(OC)c1 | 18.2 | 5.34 to 7.45 | < 10 | 85.7 | 27.5 | 41.7 | 83.5 | 29.6 | 38.2 | 46.9 | 25.1 | 24.8
CCOc1cc(/C=C/C(=O)c2ccc(OCCO[C@H]3O[C@@H]4O[C@@]5(C)CC[C@H]6[C@H](C)CC[C@@H]([C@H]3C)[C@@]46OO5)cc2)ccc1O | 25.5 | 5.34 to 7.45 | < 10 | 84.1 | 27.4 | 49.8 | 80.8 | 36.3 | 55.1 | 58.9 | 28.2 | 49.4
COc1ccc(/C=C/C(=O)c2ccc(OCCO[C@H]3O[C@@H]4O[C@@]5(C)CC[C@H]6[C@H](C)CC[C@@H]([C@H]3C)[C@@]46OO5)cc2)c(OC)c1OC | 28.1 | 5.34 to 7.45 | < 10 | 82.9 | 50.8 | 43.1 | 78.7 | 58.5 | 53.3 | 54.2 | 30.1 | 36.2
C[C@@H]1CC[C@H]2[C@@H](C)C(=O)O[C@@H]3O[C@@]4(C)CC[C@@H]1[C@]32OO4 [ARTEMISININ] | 10.5 |  |  | 19.8 | 13.4 | 18 | 14.4 | 18.5 | 16 | 17.6 | 14.4 | 13
C[C@H]1[C@@H](OCCOc2ccc(/C=C/C(=O)c3cccc(O)c3)cc2)O[C@@H]2O[C@@]3(C)CC[C@H]4[C@H](C)CC[C@@H]1[C@@]24OO3 | 33.6 | 5.34 to 7.45 | < 10 | 76.5 | 31.1 | 51.1 | 77.7 | 39.3 | 47.6 | 49.5 | 38.3 | 44.1
C[C@H]1[C@@H](OCCOc2ccc(-c3cc(=O)c4ccc(OCCO[C@H]5O[C@H]6O[C@@]7(C)CC[C@H]8[C@H](C)CC[C@@H]([C@H]5C)[C@@]68OO7)cc4o3)cc2)O[C@H]2O[C@@]3(C)CC[C@H]4[C@H](C)CC[C@@H]1[C@@]24OO3 | 30.1 to 87.4 | 5.34 to 7.45 | < 10 | 73.8 | 30.5 | 41.8 | 71.8 | 39.7 | 40.6 | 41.3 | 37.7 | 32.7
C[C@H]1[C@@H](OCCOc2ccc(/C=C/C(=O)c3ccccc3Cl)cc2)O[C@@H]2O[C@@]3(C)CC[C@H]4[C@H](C)CC[C@@H]1[C@@]24OO3 | 23.8 | 5.34 to 7.45 | < 10 | 92.9 | 56.7 | 61.1 | 91.8 | 57.5 | 52.4 | 56.1 | 25.2 | 55.1
C[C@H]1[C@@H](OCCOc2ccc(/C=C/C(=O)c3cc4ccccc4o3)cc2)O[C@@H]2O[C@@]3(C)CC[C@H]4[C@H](C)CC[C@@H]1[C@@]24OO3 | 29.9 | 5.34 to 7.45 | < 10 | 88.7 | 37.6 | 62.3 | 84.6 | 43.6 | 42.5 | 48.5 | 32 | 52.4
